Source: ChEMBL document CHEMBL3576866, “Discovery of a Cyclic Boronic Acid β-Lactamase Inhibitor (RPX7009) with Utility vs Class A Serine Carbapenemases” (J Med Chem, 2015)

How the values were obtained:
[1] = Inhibition of elastase (unknown origin) using Suc-AAPA-pNA as substrate preincubated for 10 mins followed by substrate addition measured for 30 mins by spectrophotometric analysis; set-up: species or system Homo sapiens
In short: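 Elastase from a commercial source in 25 mM Tris-HCl, pH 8.0. Inhibitor at various concentrations was preincubated 10 min at 37 °C. Suc-AAPA-pNA (listed at 50 μM) was added and absorbance followed for 30 min. Rates were relative to untreated; IC50 is the concentration giving 50% inhibition.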

[2] = target: Beta lactamase TEM-1 (Klebsiella pneumoniae) (UniProt Q7B899); assay: Inhibition of Klebsiella pneumoniae KP1004 TEM-1 assessed as imipenem MIC at 4 ug/ml by broth microdilution method
In short: (§1)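 CLSI broth microdilution (M07-A9, 2012) MIC of the carbapenem against clinical serine carbapenemase-producing strain, tested alone and with the inhibitor held at a fixed 4 μg/mL.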

[3] = AUC in human at 1 g administered as 3 hrs of infusion; format: ADME, organism-based; conditions: in vivo, iv
[4] = AUC (0 to infinity) in rat at 100 mg/kg, iv administered as 0.5 hrs infusion by HPLC-MS method; format: ADME, organism-based; set-up: dose 100 mg/kg, route intravenous, time infinity; conditions: in vivo
[5] = target: Beta-lactamase SHV-5 (Klebsiella pneumoniae) (UniProt P0A3M1); assay: Inhibition of Klebsiella pneumoniae KP1011 SHV5 assessed as cefepime MIC at 4 ug/ml by broth microdilution method
In short: (§2)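 CLSI broth microdilution (M07-A9) against clinical strains expressing serine β-lactamases.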

[6] = system: Klebsiella pneumoniae; assay: Inhibition of Klebsiella pneumoniae KP1008 KPC-2 assessed as ertapenem MIC at 4 ug/ml by broth microdilution method; in short: as §1
[7] = AUC (0 to infinity) in rat at 1000 mg/kg, iv administered as 0.5 hrs infusion by HPLC-MS method; format: ADME, organism-based; set-up: dose 1000 mg/kg, route intravenous, time infinity; conditions: in vivo
[8] = system: Klebsiella pneumoniae; assay: Inhibition of Klebsiella pneumoniae KP1082 KPC-2 assessed as meropenem MIC at 4 ug/ml by broth microdilution method; in short: as §1
[9] = Volume of distribution in rat at 300 mg/kg, iv administered as 0.5 hrs infusion by HPLC-MS method; format: ADME, organism-based; conditions: in vivo
[10] = target: Beta-lactamase TEM (Enterobacter cloacae) (UniProt Q6W9J1); assay: Inhibition of Enterobacter cloacae ECL1058 TEM-1 assessed as biapenem MIC at 4 ug/ml by broth microdilution method
[11] = target: Beta lactamase TEM-1 (Klebsiella pneumoniae) (UniProt Q7B899); assay: Inhibition of Klebsiella pneumoniae KP1084 TEM-1 assessed as ertapenem MIC at 4 ug/ml by broth microdilution method; in short: as §1
[12] = target: Trypsin (Homo sapiens, UniProt P07477+P07478+P35030); assay: Inhibition of trypsin (unknown origin) using N-Bz-R-AMC as substrate preincubated for 10 mins followed by substrate addition measured for 30 mins by spectrophotometric analysis; format: protein assay
In short: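 Trypsin in 50 mM Tris-HCl, pH 8.0, 10 mM CaCl2, 100 mM NaCl. Preincubated 10 min at 37 °C with varied inhibitor. N-Bz-R-AMC (listed at 200 μM) was then added and fluorescence read for 30 min. Rates were vs untreated control; IC50 is the concentration giving 50% inhibition.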

[13] = system: Klebsiella pneumoniae; assay: Inhibition of Klebsiella pneumoniae KP1087 CTX-M-15 assessed as imipenem MIC at 4 ug/ml by broth microdilution method
[14] = system: Homo sapiens; assay: Toxicity in human at 250 to 1500 mg administered as 3 hrs of infusion; format: organism-based; conditions: in vivo, iv
In short: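 Phase 1 study in 36 normal (healthy) volunteers under GCP. Single 3 h infusions were given at 250, 500, 750, 1000, 1250 or 1500 mg, and drug-related adverse events were recorded.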

[15] = target: Carbapenem-hydrolyzing beta-lactamase KPC (Klebsiella oxytoca) (UniProt Q848S6); assay: Inhibition of Klebsiella oxytoca KX1019 KPC-2 assessed as biapenem MIC at 4 ug/ml by broth microdilution method
[16] = system: Klebsiella pneumoniae; assay: Inhibition of Klebsiella pneumoniae KP1087 SHV-11 assessed as imipenem MIC at 4 ug/ml by broth microdilution method
In short: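 CLSI broth microdilution (M07-A9) against clinical K. pneumoniae strain KP1087 (KPC-2, CTX-M-15, SHV-11, TEM-1); carbapenem MIC (μg/mL) read with the inhibitor held at a fixed 4 μg/mL, alongside carbapenem alone.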

[17] = target: Beta-lactamase (Enterobacter cloacae) (UniProt G8A3U3); assay: Inhibition of Enterobacter cloacae ECL1003 TEM assessed as cefepime MIC at 4 ug/ml by broth microdilution method
[18] = system: Klebsiella pneumoniae; assay: Inhibition of Klebsiella pneumoniae KP1084 SHV-11 assessed as ertapenem MIC at 4 ug/ml by broth microdilution method; in short: as §1
[19] = target: T1, Class A carbapenemase (Enterobacter cloacae) (UniProt A7WP95); assay: Inhibition of Enterobacter cloacae ECL1058 KPC-3 assessed as ertapenem MIC at 4 ug/ml by broth microdilution method
T1 sequence (whole entry): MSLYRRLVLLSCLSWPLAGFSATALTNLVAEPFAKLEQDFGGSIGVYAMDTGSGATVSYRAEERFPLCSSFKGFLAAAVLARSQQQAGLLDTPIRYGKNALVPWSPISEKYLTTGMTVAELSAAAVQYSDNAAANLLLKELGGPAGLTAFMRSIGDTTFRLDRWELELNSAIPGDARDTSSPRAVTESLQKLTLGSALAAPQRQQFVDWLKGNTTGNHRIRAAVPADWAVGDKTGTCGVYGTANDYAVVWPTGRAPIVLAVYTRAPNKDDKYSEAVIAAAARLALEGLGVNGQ

[20] = target: Beta-lactamase (Klebsiella pneumoniae) (UniProt Q93LQ9); assay: Inhibition of Klebsiella pneumoniae KP1004 KPC 2 carbapenemase assessed as minimum concentration required to reduce biapenem MIC from […] ug/ml to 1 ug/mL by broth microdilution method
[21] = system: Klebsiella pneumoniae; assay: Inhibition of Klebsiella pneumoniae KP1087 CTX-M-15 assessed as ertapenem MIC at 4 ug/ml by broth microdilution method; in short: as §1
[22] = system: Escherichia coli; assay: Inhibition of Escherichia coli EC1011 TEM-26 assessed as cefepime MIC at 4 ug/ml by broth microdilution method; in short: as §2
[23] = system: Enterobacter cloacae; assay: Inhibition of Enterobacter cloacae ECL1058 SHV-11 assessed as ertapenem MIC at 4 ug/ml by broth microdilution method
[24] = system: Klebsiella pneumoniae; assay: Inhibition of Klebsiella pneumoniae KP1082 KPC-2 assessed as ertapenem MIC at 4 ug/ml by broth microdilution method; in short: as §1
[25] = Half life in rat at 300 mg/kg, iv administered as 0.5 hrs infusion by HPLC-MS method; format: ADME, organism-based; conditions: in vivo
[26] = target: Beta-lactamase TEM (Enterobacter cloacae) (UniProt Q6W9J1); assay: Inhibition of Enterobacter cloacae ECL1058 TEM-1 assessed as imipenem MIC at 4 ug/ml by broth microdilution method
[27] = target: Beta-lactamase TEM (Enterobacter cloacae) (UniProt Q6W9J1); assay: Inhibition of Enterobacter cloacae ECL1058 TEM-1 assessed as meropenem MIC at 4 ug/ml by broth microdilution method
[28] = system: Escherichia coli; assay: Inhibition of Escherichia coli EC1008 CTX-M-3 assessed as cefepime MIC at 4 ug/ml by broth microdilution method; in short: as §2

Chain of Beta-lactamase TEM (Enterobacter cloacae) (Q6W9J1 as listed by the source): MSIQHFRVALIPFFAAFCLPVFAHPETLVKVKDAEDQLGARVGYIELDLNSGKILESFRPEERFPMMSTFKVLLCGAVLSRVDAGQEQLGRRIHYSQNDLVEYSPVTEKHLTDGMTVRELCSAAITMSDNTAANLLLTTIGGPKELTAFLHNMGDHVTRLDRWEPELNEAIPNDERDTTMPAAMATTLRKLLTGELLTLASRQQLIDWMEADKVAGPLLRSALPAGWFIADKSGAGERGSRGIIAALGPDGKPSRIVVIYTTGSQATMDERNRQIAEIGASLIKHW
Chain of Beta lactamase TEM-1 (Klebsiella pneumoniae) (Q7B899 as listed by the source): as the sequence (Q6W9J1 as listed by the source) above
Chain of Beta-lactamase SHV-5 (Klebsiella pneumoniae) (P0A3M1 whole entry): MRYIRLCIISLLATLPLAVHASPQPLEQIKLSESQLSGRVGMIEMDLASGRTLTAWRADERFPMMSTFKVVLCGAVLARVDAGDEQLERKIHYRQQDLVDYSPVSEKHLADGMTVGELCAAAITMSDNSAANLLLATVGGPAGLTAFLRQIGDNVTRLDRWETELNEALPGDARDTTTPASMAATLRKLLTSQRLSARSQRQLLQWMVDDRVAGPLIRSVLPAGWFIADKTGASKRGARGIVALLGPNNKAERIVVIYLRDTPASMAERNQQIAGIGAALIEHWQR
Chain of Beta-lactamase (Enterobacter cloacae) (G8A3U3 as listed by the source): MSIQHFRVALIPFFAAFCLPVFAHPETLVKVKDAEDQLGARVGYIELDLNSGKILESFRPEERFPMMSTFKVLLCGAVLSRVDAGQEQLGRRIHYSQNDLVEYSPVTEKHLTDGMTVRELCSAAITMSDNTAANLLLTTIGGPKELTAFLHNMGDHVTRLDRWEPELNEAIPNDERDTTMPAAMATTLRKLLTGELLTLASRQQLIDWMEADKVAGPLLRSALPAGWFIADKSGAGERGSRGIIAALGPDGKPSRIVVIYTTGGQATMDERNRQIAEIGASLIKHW
Chain of Carbapenem-hydrolyzing beta-lactamase KPC (Klebsiella oxytoca) (Q848S6 whole entry): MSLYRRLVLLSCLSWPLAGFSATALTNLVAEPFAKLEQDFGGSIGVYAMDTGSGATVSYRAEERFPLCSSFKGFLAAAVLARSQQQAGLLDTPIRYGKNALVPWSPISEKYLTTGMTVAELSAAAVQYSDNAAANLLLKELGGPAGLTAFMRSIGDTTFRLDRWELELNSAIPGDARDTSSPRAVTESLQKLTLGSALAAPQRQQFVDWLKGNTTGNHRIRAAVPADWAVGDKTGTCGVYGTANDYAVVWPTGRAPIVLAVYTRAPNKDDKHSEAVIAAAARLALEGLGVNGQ
Chain of Beta-lactamase (Klebsiella pneumoniae) (Q93LQ9 as listed by the source): as the sequence (Q848S6 whole entry) above

## O=C(O)C[C@@H]1CC[C@H](NC(=O)Cc2cccs2)B(O)O1 [VABORBACTAM]
[1]
  IC50: > 1 mM
[2]
  MIC: < 0.06 µg/mL
[3]
  AUC at 3 h: 100000 ng·h/mL
[4]
  AUC(0-inf): 64000 ng·h/mL
[5]
  MIC: 0.25 µg/mL
[6]
  MIC: ≤ 0.06 µg/mL
[7]
  AUC(0-inf): 1040 µg·h/mL
[8]
  MIC: ≤ 0.06 µg/mL
[9]
  Vd: 0.48 L/kg
[10]
  MIC: < 0.06 µg/mL
[11]
  MIC: 4 µg/mL
[12]
  IC50: > 1000 µM
[13]
  MIC: 0.25 µg/mL
[14]
  Activity: Non-toxic
[15]
  MIC: 0.25 µg/mL
[16]
  MIC: 0.25 µg/mL
[17]
  MIC: 8 µg/mL
[18]
  MIC: 4 µg/mL
[19]
  MIC: 0.25 µg/mL
[20]
  MEC: 0.02 µg/mL
[21]
  MIC: 2 µg/mL
[22]
  MIC: 2 µg/mL
[23]
  MIC: 0.25 µg/mL
[24]
  MIC: ≤ 0.06 µg/mL
[25]
  half-life: 15.6 min
[26]
  MIC: 0.25 µg/mL
[27]
  MIC: < 0.06 µg/mL
[28]
  MIC: 4 µg/mL
